Here are results for twelve molecules from ChEMBL document CHEMBL1127837, “6,9-Bis[(aminoalkyl)amino]benzo[g]isoquinoline-5,10-diones. A novel class of chromophore-modified antitumor anthracene-9,10-diones: synthesis and antitumor evaluations” (J Med Chem, 1994).

SMILES strings stand for the structures. ≈ marks a conversion by molar mass, not a printed value. Where “and” joins values, the source holds several entries; their conditions need not be identical. Equal entries are not always repeated.

Series [1] in a line: Resistance index is the ratio of IC50 of resistant cell line/IC50 of sensitive cell line. It counts as functional. A digest of the protocol:
(§1)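 LoVo and doxorubicin-resistant LoVo/Dx colon cells grown in Ham's F12 with 10% fetal calf serum, glutamine, vitamins and Hepes at 37 °C. 2.5 × 10^5 cells/mL plated and preincubated 24 h, then exposed to drug for 144 h. MTT read-out at 570 nm. IC50 (µg/mL) derived; resistance index = IC50 resistant / IC50 sensitive line.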

The nature of series [2]: (§2) The compound was tested for antitumor activity against P388 murine leukemia by measuring maximum tolerated dose. Type of series: ADME, organism-based. As to conditions: mouse, in vivo; read-out: LD10. A digest of the protocol: (§3)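 CD2F1 mice were given 10^6 P388 cells iv, followed by iv treatment on days 1, 4 and 7 after transplantation. Mice were observed daily for toxicity and survival for 60 days. The value is the maximum tolerated dose, taken as LD10, or else the maximum dose administered.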

A further series has as its system P388. The series is described as follows: Tested for antitumor activity against P388 murine leukemia. Type of series: functional, Mus musculus. An outline of the steps:
(§4)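 P388 cells kept by serial ip passage (10^5 cells) in DBA2 male mice. CD2F1 mice inoculated iv with 10^6 cells on day 0. Drug given iv on days 1, 4 and 7. Daily observation for toxicity and survival over 60 days. Median survival time per group, expressed as %T/C = MST treated/MST control × 100.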

For a further series, the system named is LoVo/DX (Homo sapiens). In words: Tested in vitro for cytotoxic activity against Doxorubicin resistant Human colon Adenocarcinoma cell line.
The next series deals with L1210. The series is described as follows: Tested in vitro for inhibitory activity against L1210 murine leukemia. As to conditions: Mus musculus. It counts as functional, cell-based. A digest of the protocol:
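L1210 suspension cells grown in McCoy's 5A with 10% horse serum, 10% CO2, 37 °C. Drug dissolved in water and added to 10^5 cells/tube at final 0.01, 0.1, 1 and 10 µg/mL.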

A further series relates to LoVo. The series is described as follows: Tested in vitro for cytotoxic activity against Human colon Adenocarcinoma sensitive cell line (LoVo). Type of series: functional, cell-based. A digest of the protocol:
as §1

The species entered for series [3] is Mus musculus. The series is described as follows: The compound was tested for antitumor activity against P388 murine leukemia. Type of series: functional. A digest of the protocol:
as §4

The species named for series [4] is Mus musculus. Described as §2. Type of series: ADME, organism-based. As to conditions: in vivo. A digest of the protocol:
as §3

In series [5] the test system is Mus musculus. The series is described as follows: The compound was tested for antitumor activity against P388 murine leukemia at 2 (mg/kg/day) dose; 0/82 -no. of toxic deaths/no. of mice. Type of series: ADME, organism-based. As to conditions: in vivo.
Series [6] concerns Mus musculus. The series is described as follows: The compound was tested for antitumor activity against P388 murine leukemia at 3 (mg/kg/day) dose; 12/132 -no. of toxic deaths/no. of mice. To be noted: in vivo. Type of series: ADME, organism-based.
Series [7] has as its system Mus musculus. The series is described as follows: The compound was tested for antitumor activity against P388 murine leukemia at 4 (mg/kg/day) dose; 43/48 -no. of toxic deaths/no. of mice. It counts as ADME, organism-based. To be noted: in vivo.
For series [8], the species on record is Mus musculus. In words: The compound was tested for antitumor activity against P388 murine leukemia by measuring median survival time of treated mice/median survival time of control x 100. Type of series: functional.

For the molecule `O=C1c2ccncc2C(=O)c2c(NCCN3CCOCC3)ccc(NCCN3CCOCC3)c21`, the Ratio in series [1] is reported as 0.4. Moreover, the MTD in series [2] is 60 mg/kg/day. This molecule also came in with a T/C in the series with P388 of 122%. For the same molecule, the figures for the IC50 with LoVo/DX (Homo sapiens), in the series on L1210 and in the series with LoVo were 2.3 µg/mL (≈ 4.94 µM), 1.1 µg/mL (≈ 2.36 µM) and 5.32 µg/mL (≈ 11.4 µM), respectively.
Consider `NCCNc1ccc(NCCN)c2c1C(=O)c1cc[n+]([O-])cc1C2=O`, for which, in series [1], the Ratio amounted to 10. Moreover, the MTD in series [2] worked out at 60 mg/kg/day. This molecule registered a T/C with P388 of 200%. Also, the results for the IC50 in the series with LoVo/DX (Homo sapiens) and in the series with LoVo were 62.6 µg/mL (≈ 183 µM) and 7.3 µg/mL (≈ 21.4 µM), respectively.
For the molecule `NCCCCNc1ccc(NCCCCN)c2c1C(=O)c1ccncc1C2=O`, the Ratio in series [1] is given as 0.4. Besides, the MTD in series [2] came to 35 mg/kg/day. Further, the IC50 with LoVo/DX (Homo sapiens) is 0.83 µg/mL (≈ 2.18 µM); with L1210 it was 1.5 µg/mL (≈ 3.93 µM); in the series on LoVo it was 2.27 µg/mL (≈ 5.95 µM). This molecule also displayed a T/C in the series listed under Mus musculus [3] of 100%.
For `O=C1c2ccncc2C(=O)c2c(NCCNCCO)ccc(NCCNCCO)c21`, the Ratio in [1] is given as 76. Moreover, in [2], the MTD was determined as 40 mg/kg/day. The molecule further gave a T/C in the series on P388 of 118%. In addition, the IC50 in the series with LoVo/DX (Homo sapiens) is 99.5 µg/mL (≈ 241 µM); in the series on L1210 it was 0.06 µg/mL (≈ 0.145 µM); in the series with LoVo, 1.3 µg/mL (≈ 3.14 µM).
Consider `O=C1c2c(O)ccc(O)c2C(=O)c2c(NCCNCCO)ccc(NCCNCCO)c21` [MITOXANTRONE], for which, in series [1], the Ratio was found to be 28. The LD10 in the series filed under Mus musculus [4] was 2 mg/kg/day and 4 mg/kg/day. Moreover, in series [2], the MTD was found to be 3 mg/kg/day. The Toxic deaths with Mus musculus [5] is 0; with Mus musculus [6] it was 12; in the series on Mus musculus [7] it was 43. In addition, the T/C is 172% and 138% in the series with P388; 196% in the series listed under Mus musculus [8]. The half-maximal inhibitory concentration (IC50) with LoVo/DX (Homo sapiens) was 0.25 µg/mL (≈ 0.562 µM); in the series with L1210 it was 0.009 µg/mL (≈ 0.0202 µM); with LoVo it was 0.009 µg/mL (≈ 0.0202 µM).
For the molecule `CCN(CC)CCNc1ccc(NCCN(CC)CC)c2c1C(=O)c1ccncc1C2=O`, in [1], the Ratio turned out to be 2.4. Moreover, in series [2], the MTD came out at 60 mg/kg/day. For the same molecule, in the series on P388, the T/C is on record as 122%. The IC50 came to 0.69 µg/mL (≈ 1.58 µM) in the series with LoVo/DX (Homo sapiens), 0.06 µg/mL (≈ 0.137 µM) in the series with L1210 and 0.29 µg/mL (≈ 0.663 µM) in the series on LoVo.
With `O=C1c2ccccc2C(=O)c2c(NCCNCCO)ccc(NCCNCCO)c21` [AMETANTRONE], the Ratio in [1] was 87. In addition, the MTD in [2] is 58 mg/kg/day. This molecule also gave a T/C with P388 of 127%. Also, the IC50 is 34.7 µg/mL (≈ 84.1 µM) in the series with LoVo/DX (Homo sapiens), 0.03 µg/mL (≈ 0.0727 µM) with L1210 and 0.4 µg/mL (≈ 0.97 µM) in the series on LoVo.
With `CC(C)N(CCNc1ccc(NCCN(C(C)C)C(C)C)c2c1C(=O)c1ccncc1C2=O)C(C)C`, in series [1], the Ratio turned out to be 1.1. Further, the IC50 is 2.8 µg/mL (≈ 5.67 µM) with LoVo/DX (Homo sapiens), 1.8 µg/mL (≈ 3.65 µM) in the series on L1210 and 2.5 µg/mL (≈ 5.06 µM) with LoVo.
`CC(=O)NCCNc1ccc(NCCNC(C)=O)c2c1C(=O)c1ccncc1C2=O`: the IC50 in the series on L1210 was above 10 µg/mL.
For `NCCNc1ccc(NCCN)c2c1C(=O)c1ccncc1C2=O` [PIXANTRONE], the Ratio in [1] worked out at 30. Also, the IC50 with LoVo/DX (Homo sapiens) worked out at 7.2 µg/mL (≈ 22.1 µM); in the series on LoVo, 0.24 µg/mL (≈ 0.738 µM).
As to `CNCCNc1ccc(NCCNC)c2c1C(=O)c1ccncc1C2=O.Cl`, the Ratio in series [1] worked out at 36. Also, in series [2], the MTD came to 8 mg/kg/day. This molecule gave a T/C in the series on P388 of 189%. In addition, the IC50 stood at 2.9 µg/mL in the series on LoVo/DX (Homo sapiens) and 0.08 µg/mL in the series on LoVo.
Consider `CN(C)CCNc1ccc(NCCN(C)C)c2c1C(=O)c1cc[n+]([O-])cc1C2=O`, for which, in [1], the Ratio is 6. Also, the MTD in series [2] came to 40 mg/kg/day. In the series on P388, this molecule gave a T/C of 122%. Moreover, the IC50 with LoVo/DX (Homo sapiens) is 2.6 µg/mL (≈ 6.54 µM); in the series on LoVo it was 0.44 µg/mL (≈ 1.11 µM).
